Assays:
[1] = biological target: Major prion protein (Homo sapiens) (UniProt P04156); assay: Binding affinity to human PrPC at 40 uM
Method in brief: (§1)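 SPR at 25 °C, 30 µL/min. Each PrPC form was amine-coupled at 2 µg/mL onto a CM5 dextran chip via NHS/EDC, with ethanolamine block; flow cell 1 served as control. Ligand at 40 µM, 1 min association, 3 min dissociation, with DMSO calibration. Binding expressed as %RU_max, normalised for immobilised RU and molecular weights.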

[2] = biological target: Major prion protein (Mus musculus) (UniProt P04925); assay: Binding affinity to mouse PrPC at 40 uM; method in brief: as §1
[3] = biological target: Major prion protein (Homo sapiens) (UniProt P04156); assay: Binding affinity to truncated human PrPC at 40 uM; method in brief: as §1

Major prion protein (Mus musculus), sequence (P04925 whole entry, the tested form may be a part): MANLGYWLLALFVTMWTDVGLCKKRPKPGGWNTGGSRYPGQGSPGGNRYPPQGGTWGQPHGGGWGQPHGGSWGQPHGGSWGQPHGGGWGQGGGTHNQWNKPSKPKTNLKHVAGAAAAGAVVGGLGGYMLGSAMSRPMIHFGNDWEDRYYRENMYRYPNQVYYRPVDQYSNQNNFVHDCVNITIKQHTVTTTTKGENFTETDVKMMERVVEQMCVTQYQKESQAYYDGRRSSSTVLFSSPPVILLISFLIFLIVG

## N#Cc1c(N)nc(Sc2cccc(Cl)c2)c(C#N)c1-c1ccc(Cl)cc1
[1]
  RUmax: 119%
[2]
  RUmax: 52.3%
[3]
  RUmax: 56.5%

## N#Cc1c(N)nc(Sc2ccc(O)cc2)c(C#N)c1-c1ccc(O)c(Cl)c1
[1]
  RUmax: 53.4%
[2]
  RUmax: 64.6%
[3]
  RUmax: 33.4%

## COc1cccc(-c2c(C#N)c(N)nc(Sc3ccccc3)c2C#N)c1
[1]
  RUmax: 0%
[2]
  RUmax: 0%
[3]
  RUmax: 0%

## COc1ccc(-c2c(C#N)c(N)nc(Sc3ccccc3)c2C#N)cc1
[1]
  RUmax: 0%
[2]
  RUmax: 0%
[3]
  RUmax: 0%

## N#Cc1c(N)nc(Sc2ccc(O)cc2)c(C#N)c1-c1ccc(O)c(F)c1
[1]
  RUmax: 44.2%
[2]
  RUmax: 53.8%
[3]
  RUmax: 28%

## N#Cc1c(N)nc(Sc2ccccc2F)c(C#N)c1-c1cccc(O)c1
[1]
  RUmax: 17.2%
[2]
  RUmax: 18.8%
[3]
  RUmax: 9.2%

## COC(=O)c1ccc(Sc2nc(N)c(C#N)c(-c3ccc(O)cc3)c2C#N)cc1
[1]
  RUmax: 0%
[2]
  RUmax: 0%
[3]
  RUmax: 0%

## CC(=O)c1ccc(-c2c(C#N)c(N)nc(Sc3ccc(O)cc3)c2C#N)cc1
[1]
  RUmax: 0%
[2]
  RUmax: 0%
[3]
  RUmax: 0%

## COc1ccc(-c2c(C#N)c(N)nc(Sc3cccc(Cl)c3)c2C#N)cc1
[1]
  RUmax: 0%
[2]
  RUmax: 0%
[3]
  RUmax: 0%

## COC(=O)c1cccc(Sc2nc(N)c(C#N)c(-c3ccccc3)c2C#N)c1
[1]
  RUmax: 125%
[2]
  RUmax: 33.2%
[3]
  RUmax: 26.8%

## COc1cccc(-c2c(C#N)c(N)nc(Sc3cccc(Cl)c3)c2C#N)c1
[1]
  RUmax: 8.6%
[2]
  RUmax: 0%
[3]
  RUmax: 6.7%

## COC(=O)c1ccc(-c2c(C#N)c(N)nc(Sc3ccc(C(=O)O)cc3)c2C#N)cc1
[1]
  RUmax: 5.9%
[2]
  RUmax: 8.5%
[3]
  RUmax: 0%

## COC(=O)c1ccc(-c2c(C#N)c(N)nc(Sc3ccc(O)cc3)c2C#N)cc1
[1]
  RUmax: 0%
[2]
  RUmax: 0%
[3]
  RUmax: 0%

## COC(=O)c1ccc(Sc2nc(N)c(C#N)c(-c3ccccc3)c2C#N)cc1
[1]
  RUmax: 0%
[2]
  RUmax: 0%
[3]
  RUmax: 0%

## CC(=O)Nc1ccc(Sc2nc(N)c(C#N)c(-c3cc(F)cc(F)c3)c2C#N)cc1
[1]
  RUmax: 0%
[2]
  RUmax: 0%
[3]
  RUmax: 0%

## COC(=O)c1ccc(Sc2nc(N)c(C#N)c(-c3ccc(C(=O)OC)cc3)c2C#N)cc1
[1]
  RUmax: 0%
[2]
  RUmax: 0%
[3]
  RUmax: 0%

## CS(=O)(=O)c1ccc(-c2c(C#N)c(N)nc(Sc3ccc(O)cc3)c2C#N)cc1
[1]
  RUmax: 0%
[2]
  RUmax: 0%
[3]
  RUmax: 0%

## N#Cc1c(N)nc(Sc2ccccc2)c(C#N)c1-c1ccccc1
[1]
  RUmax: 0%
[2]
  RUmax: 0%
[3]
  RUmax: 0%

## N#Cc1c(N)nc(Sc2ccc(O)cc2)c(C#N)c1-c1cccc(O)c1
[1]
  RUmax: 34%
[2]
  RUmax: 43.1%
[3]
  RUmax: 23.1%

## CC(=O)Nc1ccc(Sc2nc(N)c(C#N)c(-c3c(F)cccc3F)c2C#N)cc1
[1]
  RUmax: 37.3%
[2]
  RUmax: 40.1%
[3]
  RUmax: 20%

## N#Cc1c(N)nc(Sc2cccc(Cl)c2)c(C#N)c1-c1ccccc1
[1]
  RUmax: 0%
[2]
  RUmax: 0%
[3]
  RUmax: 0%

## COC(=O)c1ccc(-c2c(C#N)c(N)nc(Sc3cccc(Cl)c3)c2C#N)cc1
[1]
  RUmax: 0%
[2]
  RUmax: 0%
[3]
  RUmax: 0%

## N#Cc1c(N)nc(Sc2cccc(O)c2)c(C#N)c1-c1ccccc1
[1]
  RUmax: 70.3%
[2]
  RUmax: 60.6%
[3]
  RUmax: 37.6%

## N#Cc1c(N)nc(Sc2ccc(Cl)cc2)c(C#N)c1-c1ccccc1
[1]
  RUmax: 0%
[2]
  RUmax: 0%
[3]
  RUmax: 11.4%

## COC(=O)c1ccc(-c2c(C#N)c(N)nc(Sc3ccc(NC(C)=O)cc3)c2C#N)cc1
[1]
  RUmax: 9.4%
[2]
  RUmax: 13.3%
[3]
  RUmax: 6.4%

## COC(=O)c1ccc(-c2c(C#N)c(N)nc(Sc3cccc(C(=O)OC)c3)c2C#N)cc1
[1]
  RUmax: 0%
[2]
  RUmax: 0%
[3]
  RUmax: 0%
